Test [1] concerns SiHa. The test can be described thus: Anticancer activity against human SiHa cells after 48 hrs by SRB assay. The format is functional. The gist of the method:
(§1)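 Cells grown in RPMI 1640 with 10% FBS and 2 mM L-glutamine, plated at densities set by doubling time, and preincubated 24 h at 37 °C, 5% CO2. Compounds were tested at four concentrations (0.1, 1, 10, 100) in triplicate wells with 48 h continuous exposure. Cells were fixed with cold TCA (10% final, 60 min, 4 °C) and stained with 0.4% SRB in 1% acetic acid (20 min, RT). Dye was eluted with 10 mM Trizma base and read at 540 nm (690 nm reference). Percent growth is relative to control wells, plate by plate.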

Test [2] has as its system A-375. The test can be described thus: Cell cycle arrest in human A375 cells assessed as accumulation at G2/M phase at 4 uM after 24 hrs using propidium iodide staining by FACS. The format is functional. The method, boiled down: (§2)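 Treated A375 cells (24 h) were harvested with trypsin-EDTA and fixed in ice-cold 70% ethanol (4 °C, 30 min). After a PBS wash, they were incubated with 1 mg/mL RNase A (37 °C, 30 min) and stained with propidium iodide solution containing trisodium citrate and Triton X-100. DNA content was measured by flow cytometry on 20,000 events. Controls were DMSO-treated.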

Test [3] deals with A-375. In words: Cell cycle arrest in human A375 cells assessed as accumulation at G0/G1 phase at 4 uM after 24 hrs using propidium iodide staining by FACS. The format is functional. The gist of the method:
as §2

For test [4], the system named is A-375. In words: Cell cycle arrest in human A375 cells assessed as accumulation at S phase at 4 uM after 24 hrs using propidium iodide staining by FACS. The format is functional. The method, boiled down: as §2
(In general: In flow cytometry, cells or beads pass a laser one at a time.)

Test [5] concerns KB. In words: Anticancer activity against human KB cells after 48 hrs by SRB assay. Type of test: functional. The method, boiled down: (§3)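 Grown in RPMI 1640 with 10% FBS and 2 mM L-glutamine at 37 °C, 5% CO2. Seeded at densities set by doubling time, then preincubated 24 h. Continuous 48 h drug exposure at four concentrations (0.1, 1, 10, 100), triplicate wells. Fixed with cold TCA (final 10%) at 4 °C, 60 min. Stained with 0.4% SRB in 1% acetic acid, eluted with 10 mM Tris base, read at 540/690 nm. Percent growth versus control wells.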
(In general: Sulforhodamine B stains cellular protein and so reports cell mass.)

Test [6] concerns A2780. The test can be described thus: Anticancer activity against human A2780 cells after 48 hrs by SRB assay. Type of test: functional. The settings on record: A2780, 48 h. The gist of the method: as §3
Test [7] has as its system ZR-75-1. In words: Anticancer activity against human ZR-75-1 cells after 48 hrs by SRB assay. Type of test: functional. The settings on record: ZR-75-1, 48 h. The method, boiled down: as §1
Test [8] has as its system A-375. The test can be described thus: Induction of apoptosis in human A375 cells assessed as caspase3 activation at 4 uM after 24 hrs by fluorimetry. The format is functional, cell-based. The method, boiled down: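 Caspase-3 activity was measured by a fluorometric assay on lysates of treated and untreated A375 cells.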
For test [9], the system named is A-375. The test can be described thus: Induction of apoptosis in human A375 cells assessed as increase in PPAR protein level at 4 uM after 24 hrs by Western blotting. Type of test: functional, cell-based. The gist of the method:
(§4)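 A375 cells were treated for 24 h and lysed in ice-cold RIPA buffer (1% NP-40, 0.5% deoxycholate, 0.1% SDS, protease inhibitors). Protein was quantified by Bradford assay, and 30 µg/lane was run on 12% SDS-PAGE and transferred to PVDF. Membranes were blocked 2 h at RT in TBST with 5% blocker, incubated with primary antibody overnight at 4 °C, then with HRP secondary (1:2000, 1 h, RT). Detection was by chemiluminescence, with β-actin as loading control.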
In general terms: Immunoblotting shows a protein as a band on a membrane.

For test [10], the system named is A-375. In words: Induction of apoptosis in human A375 cells assessed as reduction in CDK2 protein level at 4 uM after 24 hrs by Western blotting. The format is functional, cell-based. The method, boiled down: as §4

Counter-ions that a name gives are not always drawn. Active and inactive are the calls of the source. No cut-off for these calls is given here.

As a reminder, the GI50 is the concentration that inhibits growth by half.

Consider `COc1cc2c(cc1O)N=C[C@@H]1CCCN1C2=O`, for which the GI50 worked out at 170 nM in test [1], 170 nM in test [5] and 140 nM in [6]. Further, the figures for the Activity in test [2], in test [3] and in test [4] were 1.33%, 88.05% and 10.62%, respectively.

Turning to `COc1cc2c(cc1OCCCCCOc1c(OC)cc(C3CC(c4cc(OC)c(OC)c(OC)c4)=NO3)cc1OC)N=C[C@@H]1CCCN1C2=O` (some centres undefined), the GI50 in test [1] was determined as 180 nM; in test [5] it was 180 nM; in test [6], 150 nM; in test [7], 180 nM.

Turning to `COc1cccc2c1C(=O)c1c(O)c3c(c(O)c1C2=O)C[C@@](O)(C(=O)CO)C[C@@H]3O[C@H]1C[C@H](N)[C@H](O)[C@H](C)O1` [DOXORUBICIN HYDROCHLORIDE], the GI50 in [1] is 1900 nM; in [5], 160 nM; in test [6], < 100 nM; in [7] it was < 100 nM.

As to `COc1ccc(-c2cc(-c3cc(OC)c(OC)c(OC)c3)on2)cc1OCCCCCOc1cc2c(cc1OC)C(=O)N1CCC[C@H]1C=N2`, the GI50 in test [1] is 130 nM; in test [5], 130 nM; in test [6], 120 nM; in test [7] it was < 100 nM.

For the compound `COc1cc2c(cc1OCCCOc1c(OC)cc(-c3cc(-c4cc(OC)c(OC)c(OC)c4)on3)cc1OC)N=C[C@@H]1CCCN1C2=O`, the 50% growth inhibitory concentration (GI50) in test [1] was 150 nM; in test [5], 150 nM; in test [6], 130 nM; in test [7], 180 nM.

On to `COc1cc2c(cc1OCCCCCOc1c(OC)cc(-c3cc(-c4cc(OC)c(OC)c(OC)c4)on3)cc1OC)N=C[C@@H]1CCCN1C2=O`, for which the GI50 stood at 160 nM in test [1], 160 nM in [5], 140 nM in test [6] and 100 nM in test [7].

Consider `COc1ccc(C2CC(c3cc(OC)c(OC)c(OC)c3)=NO2)cc1OCCCOc1cc2c(cc1OC)C(=O)N1CCC[C@H]1C=N2` (some centres undefined), for which the GI50 in test [1] is 180 nM; in test [5] it was 160 nM; in test [6] it was 150 nM; in [7] it was 130 nM.

In the case of `COc1cc(C2=NOC(c3cc(OC)c(OC)c(OC)c3)C2)ccc1O` (centres undefined), the values for the Activity in test [2], in [3] and in test [4] were 1.82%, 82.59% and 15.59%, respectively.

As for `COc1ccc(C2CC(c3cc(OC)c(OC)c(OC)c3)=NO2)cc1OCCCCCOc1cc2c(cc1OC)C(=O)N1CCC[C@H]1C=N2` (some centres undefined), the GI50 in [1] came to 160 nM; in test [5], 160 nM; in test [6], 140 nM; in test [7], 120 nM.

Turning to `COc1cc(C2=NOC(c3cc(OC)c(OC)c(OC)c3)C2)ccc1OCCCCCOc1cc2c(cc1OC)C(=O)N1CCC[C@H]1C=N2` (some centres undefined), the GI50 in test [1], in test [5], in test [6] and in test [7] was < 100 nM in each case. The Activity in [2] is on record as 1.15%; in test [3], 92.45%; in test [4] it was 6.4%. The result in test [8], in test [9] and in test [10] was Active.

Take `COc1ccc(-c2cc(-c3cc(OC)c(OC)c(OC)c3)on2)cc1OCCCCOc1cc2c(cc1OC)C(=O)N1CCC[C@H]1C=N2`: the GI50 was 150 nM in test [1], 150 nM in test [5], 140 nM in [6] and 100 nM in [7].

Consider `COc1ccc(-c2cc(-c3cc(OC)c(OC)c(OC)c3)on2)cc1OCCCOc1cc2c(cc1OC)C(=O)N1CCC[C@H]1C=N2`, for which the GI50 was determined as 150 nM in test [1], 170 nM in [5], 150 nM in [6] and 130 nM in test [7].

`COc1cc2c(cc1OCCCCOc1c(OC)cc(C3CC(c4cc(OC)c(OC)c(OC)c4)=NO3)cc1OC)N=C[C@@H]1CCCN1C2=O` (some centres undefined): the GI50 was 170 nM in test [1], 180 nM in test [5], 150 nM in test [6] and 150 nM in [7].

For the origin of these results see ChEMBL document CHEMBL1240422, “Design, synthesis and biological evaluation of 3,5-diaryl-isoxazoline/isoxazole-pyrrolobenzodiazepine conjugates as potential anticancer agents” (2010).
